ChEMBL document CHEMBL4346654 (Eur J Med Chem, 2019)
≈ marks a conversion by molar mass, not a printed value.

Assays:
Assay type in all cases: functional
Staphylococcus aureus [1] = test: Antibacterial activity against MLS-resistant Staphylococcus aureus PU 32 expressing inducible ermA gene assessed as reduction in microbial growth by CLSI based two-fold broth dilution method
Streptococcus pneumoniae [2] = test: Antibacterial activity against erythromycin-susceptible Streptococcus pneumoniae ATCC49619 assessed as reduction in microbial growth by CLSI based two-fold broth dilution method
Streptococcus pneumoniae [3] = test: Bactericidal activity against erythromycin-susceptible Streptococcus pneumoniae ATCC49619 pretreated followed by subculture in absence of compound measured after 24 hrs
Procedure, shortened: (§1)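 Isolates were identified by 16S rDNA sequencing. MIC was determined by CLSI-recommended two-fold broth dilution. For MBC, samples from 1–8 fold MIC were transferred to culture medium and subcultured for 24 h without antibiotic.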

Haemophilus influenzae [4] = test: Antibacterial activity against azithromycin-susceptible Haemophilus influenzae ATCC 49247 assessed as reduction in microbial growth by CLSI based two-fold broth dilution method
Streptococcus pneumoniae [5] = test: Selectivity ratio of MBC to MIC for erythromycin-susceptible Streptococcus pneumoniae ATCC49619; procedure, shortened: as §1
Streptococcus pneumoniae [6] = test: Antibacterial activity against Streptococcus pneumoniae 07P390 expressing constitutive ermB gene assessed as reduction in microbial growth by CLSI based two-fold broth dilution method
Streptococcus pneumoniae [7] = test: Antibacterial activity against penicillin-susceptible Streptococcus pneumoniae PU 09 expressing mef gene assessed as reduction in microbial growth by CLSI based two-fold broth dilution method
Streptococcus pneumoniae [8] = test: Bactericidal activity against penicillin-susceptible Streptococcus pneumoniae PU 09 expressing mef gene pretreated followed by subculture in absence of compound measured after 24 hrs; procedure, shortened: as §1
Streptococcus pneumoniae [9] = test: Selectivity ratio of MBC to MIC for penicillin-susceptible Streptococcus pneumoniae PU 09 expressing mef gene; procedure, shortened: as §1
Haemophilus influenzae [10] = test: Bactericidal activity against azithromycin-susceptible Haemophilus influenzae ATCC 49247 pretreated followed by subculture in absence of compound measured after 24 hrs; procedure, shortened: as §1
Haemophilus influenzae [11] = test: Selectivity ratio of MBC to MIC for azithromycin-susceptible Haemophilus influenzae ATCC 49247; procedure, shortened: as §1
Streptococcus pyogenes [12] = test: Antibacterial activity against MLS-resistant Streptococcus pyogenes 01-968 expressing inducible ermB gene assessed as reduction in microbial growth by CLSI based two-fold broth dilution method
Streptococcus pyogenes [13] = test: Bactericidal activity against MLS-resistant Streptococcus pyogenes 01-968 expressing inducible ermB gene pretreated followed by subculture in absence of compound measured after 24 hrs
Procedure, shortened: (§2)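 MBC assay. Following MIC determination by CLSI standard two-fold broth dilution, samples at 1–8 fold MIC were transferred to fresh culture medium. They were subcultured for 24 h without antibiotic. Isolates were identified by 16S rDNA sequencing. S. aureus ATCC 29213 was used as a control strain.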

Streptococcus pyogenes [14] = test: Selectivity ratio of MBC to MIC for MLS-resistant Streptococcus pyogenes 01-968 expressing inducible ermB gene
Procedure, shortened: (§3)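 MBC/MIC ratio. MIC was measured by CLSI standard two-fold broth dilution. MBC was measured by transferring samples at 1–8 fold MIC to culture medium and subculturing for 24 h without antibiotic. Isolates were identified by 16S rDNA sequencing.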

Staphylococcus aureus [15] = test: Bactericidal activity against MLS/methicillin-resistant Staphylococcus aureus PU 32 expressing inducible ermA gene pretreated followed by subculture in absence of compound measured after 24 hrs; procedure, shortened: as §2
Staphylococcus aureus [16] = test: Selectivity ratio of MBC to MIC for MLS/methicillin-resistant Staphylococcus aureus PU 32 expressing inducible ermA gene; procedure, shortened: as §3
Staphylococcus aureus [17] = test: Antibacterial activity against MLS-resistant Staphylococcus aureus PU 20 expressing constitutive ermC gene assessed as reduction in microbial growth by CLSI based two-fold broth dilution method
Staphylococcus aureus [18] = test: Bactericidal activity against MLS-resistant Staphylococcus aureus PU 20 expressing constitutive ermC gene pretreated followed by subculture in absence of compound measured after 24 hrs; procedure, shortened: as §2
Streptococcus pneumoniae [19] = test: Bactericidal activity against Streptococcus pneumoniae 07P390 expressing constitutive ermB gene pretreated followed by subculture in absence of compound measured after 24 hrs; procedure, shortened: as §1

Compound | MIC (Staphylococcus aureus [1]) | MIC (Streptococcus pneumoniae [2]) | MBC (Streptococcus pneumoniae [3]) | MIC (Haemophilus influenzae [4]) | Selectivity ratio (Streptococcus pneumoniae [5]) | MIC (Streptococcus pneumoniae [6]) | MIC (Streptococcus pneumoniae [7]) | MBC (Streptococcus pneumoniae [8]) | Selectivity ratio (Streptococcus pneumoniae [9]) | MBC (Haemophilus influenzae [10]) | Selectivity ratio (Haemophilus influenzae [11]) | MIC (Streptococcus pyogenes [12]) | MBC (Streptococcus pyogenes [13]) | Selectivity ratio (Streptococcus pyogenes [14]) | MBC (Staphylococcus aureus [15]) | Selectivity ratio (Staphylococcus aureus [16]) | MIC (Staphylococcus aureus [17]) | MBC (Staphylococcus aureus [18]) | MBC (Streptococcus pneumoniae [19])
CC[C@H]1OC(=O)[C@@](C)(F)C(=O)[C@H](C)[C@@H](O[C@@H]2O[C@H](C)C[C@H](N(C)C)[C@H]2O)[C@](C)(OC)C[C@@H](C)/C(=N\OC/C=C/c2cncc(C(=O)O)c2)[C@H](C)[C@H]2OC(=O)O[C@@]21C | 8 µg/mL | 0.25 µg/mL | 0.5 µg/mL (≈ 0.619 µM) | 32 µg/mL | 2 | > 32 µg/mL | 8 µg/mL | 16 µg/mL (≈ 19.8 µM) | 2 | 32 µg/mL (≈ 39.6 µM) | 1 | 0.5 µg/mL | > 4 µg/mL | >8 | > 64 µg/mL | >8 | > 256 µg/mL |  | 
CC[C@H]1OC(=O)[C@@](C)(F)C(=O)[C@H](C)[C@@H](O[C@@H]2O[C@H](C)C[C@H](N(C)C)[C@H]2O)[C@](C)(OC)C[C@@H](C)/C(=N\OC/C=C/c2cncc(N)c2)[C@H](C)[C@H]2OC(=O)O[C@@]21C | 0.5 µg/mL | 0.125 µg/mL | 0.125 µg/mL (≈ 0.16 µM) | 8 µg/mL | 1 | > 32 µg/mL | 1 µg/mL | 1 µg/mL (≈ 1.28 µM) | 1 | 16 µg/mL (≈ 20.5 µM) | 2 | 0.031 µg/mL | > 0.25 µg/mL | >8 | > 4 µg/mL | >8 | 256 µg/mL | > 256 µg/mL | 
CC[C@H]1OC(=O)[C@@](C)(F)C(=O)[C@H](C)[C@@H](O[C@@H]2O[C@H](C)C[C@H](N(C)C)[C@H]2O)[C@](C)(OC)C[C@@H](C)/C(=N\OCC#Cc2cncc(NC(C)=O)c2)[C@H](C)[C@H]2OC(=O)O[C@@]21C | 1 µg/mL | 0.062 µg/mL | 0.25 µg/mL (≈ 0.305 µM) | 8 µg/mL | 4 | > 32 µg/mL | 4 µg/mL | 4 µg/mL (≈ 4.88 µM) | 1 | 16 µg/mL (≈ 19.5 µM) | 2 | 0.125 µg/mL | > 1 µg/mL | >8 | > 8 µg/mL | >8 | > 256 µg/mL |  | 
CC[C@H]1OC(=O)[C@@](C)(F)C(=O)[C@H](C)[C@@H](O[C@@H]2O[C@H](C)C[C@H](N(C)C)[C@H]2O)[C@](C)(OC)C[C@@H](C)/C(=N\OCC#Cc2ccc([N+](=O)[O-])nc2)[C@H](C)[C@H]2OC(=O)O[C@@]21C | 0.25 µg/mL | 0.125 µg/mL | 0.125 µg/mL (≈ 0.155 µM) | 16 µg/mL | 1 | > 32 µg/mL | 1 µg/mL | 4 µg/mL (≈ 4.96 µM) | 4 | 32 µg/mL (≈ 39.7 µM) | 2 | 0.016 µg/mL | 0.062 µg/mL (≈ 0.0768 µM) | 4 | 2 µg/mL (≈ 2.48 µM) | 8 | 128 µg/mL | > 256 µg/mL | 
CC[C@H]1OC(=O)[C@@](C)(F)C(=O)[C@H](C)[C@@H](O[C@@H]2O[C@H](C)C[C@H](N(C)C)[C@H]2O)[C@](C)(OC)C[C@@H](C)/C(=N\OC/C=C/c2ccc3ncc(C(=O)O)cc3c2)[C@H](C)[C@H]2OC(=O)O[C@@]21C | 4 µg/mL | 1 µg/mL | 2 µg/mL (≈ 2.33 µM) | 32 µg/mL | 2 | 32 µg/mL | 16 µg/mL | 32 µg/mL (≈ 37.3 µM) | 2 | 64 µg/mL (≈ 74.6 µM) | 2 | 0.062 µg/mL | > 0.5 µg/mL | >8 | > 32 µg/mL | >8 | > 256 µg/mL |  | > 32 µg/mL
CC[C@H]1OC(=O)[C@H](C)[C@@H](O[C@H]2C[C@@](C)(OC)[C@@H](O)[C@H](C)O2)[C@H](C)[C@@H](O[C@@H]2O[C@H](C)C[C@H](N(C)C)[C@H]2O)[C@](C)(OC)C[C@@H](C)C(=O)[C@H](C)[C@@H](O)[C@]1(C)O [CLARITHROMYCIN] | 32 µg/mL | 0.062 µg/mL | 0.25 µg/mL (≈ 0.334 µM) | 4 µg/mL | 4 | > 32 µg/mL | 4 µg/mL | 32 µg/mL (≈ 42.8 µM) | 8 | 8 µg/mL (≈ 10.7 µM) | 2 | 8 µg/mL | > 64 µg/mL | >8 | > 256 µg/mL | >8 | > 256 µg/mL |  | 
CC[C@H]1OC(=O)[C@@](C)(F)C(=O)[C@H](C)[C@@H](O[C@@H]2O[C@H](C)C[C@H](N(C)C)[C@H]2O)[C@](C)(OC)C[C@@H](C)/C(=N\OCC#Cc2cncc(C#N)c2)[C@H](C)[C@H]2OC(=O)O[C@@]21C | 0.5 µg/mL | 0.125 µg/mL | 0.125 µg/mL (≈ 0.159 µM) | 8 µg/mL | 1 | > 32 µg/mL | 1 µg/mL | 2 µg/mL (≈ 2.54 µM) | 2 | 16 µg/mL (≈ 20.3 µM) | 2 | 0.25 µg/mL | > 2 µg/mL | >8 | > 4 µg/mL | >8 | 128 µg/mL | > 256 µg/mL | 
CC[C@H]1OC(=O)[C@@](C)(F)C(=O)[C@H](C)[C@@H](O[C@@H]2O[C@H](C)C[C@H](N(C)C)[C@H]2O)[C@](C)(OC)C[C@@H](C)/C(=N\OCC#Cc2ccc(N)nc2)[C@H](C)[C@H]2OC(=O)O[C@@]21C | 1 µg/mL | 0.25 µg/mL | 0.5 µg/mL (≈ 0.644 µM) | 16 µg/mL | 2 | > 32 µg/mL | 2 µg/mL | 2 µg/mL (≈ 2.57 µM) | 1 | 32 µg/mL (≈ 41.2 µM) | 2 | 0.125 µg/mL | > 1 µg/mL | >8 | > 8 µg/mL | >8 | 256 µg/mL | > 256 µg/mL | 
CC[C@H]1OC(=O)[C@@](C)(F)C(=O)[C@H](C)[C@@H](O[C@@H]2O[C@H](C)C[C@H](N(C)C)[C@H]2O)[C@](C)(OC)C[C@@H](C)/C(=N\OCC#Cc2cncc(C(N)=O)c2)[C@H](C)[C@H]2OC(=O)O[C@@]21C | 1 µg/mL | 0.25 µg/mL | 1 µg/mL (≈ 1.24 µM) | 16 µg/mL | 4 | > 32 µg/mL | 2 µg/mL | 2 µg/mL (≈ 2.48 µM) | 1 | 32 µg/mL (≈ 39.8 µM) | 2 | 0.125 µg/mL | > 1 µg/mL | >8 | > 8 µg/mL | >8 | > 256 µg/mL |  | 
CC[C@H]1OC(=O)[C@@](C)(F)C(=O)[C@H](C)[C@@H](O[C@@H]2O[C@H](C)C[C@H](N(C)C)[C@H]2O)[C@](C)(OC)C[C@@H](C)/C(=N\OCC#Cc2cncc(N)c2)[C@H](C)[C@H]2OC(=O)O[C@@]21C | 0.5 µg/mL | 0.25 µg/mL | 0.5 µg/mL (≈ 0.644 µM) | 16 µg/mL | 2 | > 32 µg/mL | 4 µg/mL | 4 µg/mL (≈ 5.15 µM) | 1 | 32 µg/mL (≈ 41.2 µM) | 2 | 0.062 µg/mL | > 0.5 µg/mL | >8 | > 4 µg/mL | >8 | > 256 µg/mL |  | 
CC[C@H]1OC(=O)[C@@](C)(F)C(=O)[C@H](C)[C@@H](O[C@@H]2O[C@H](C)C[C@H](N(C)C)[C@H]2O)[C@](C)(OC)C[C@@H](C)/C(=N\OCC#Cc2cnc(N)c3ccccc23)[C@H](C)[C@H]2OC(=O)O[C@@]21C | 8 µg/mL | 2 µg/mL | 4 µg/mL (≈ 4.84 µM) | 64 µg/mL | 2 | > 32 µg/mL | 16 µg/mL | 16 µg/mL (≈ 19.3 µM) | 1 | 64 µg/mL (≈ 77.4 µM) | 1 | 1 µg/mL | 8 µg/mL (≈ 9.67 µM) | 8 | 32 µg/mL (≈ 38.7 µM) | 4 | 128 µg/mL | > 128 µg/mL | 
